Measurements taken from ChEMBL document CHEMBL4689842, “EUbOPEN Chemogenomics Library wave 1” (2021).

Tested on: U2OS
Test: Multiplex assay against U2OS
Type: toxicity, cell-based
Conditions: human
Procedure, shortened: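 Per cents of healthy-nucleus cells form the tubulin, mitochondrial-mass and membrane-permeability phenotype values. Live cells were stained at seeding with Hoechst33342, BioTracker Green Microtubule Cytoskeleton Dye, MitoTracker Red and Annexin V Alexa Fluor 680. After compound addition they were imaged on a CQ1 microscope at 37°C and 5% CO2, and CellPathfinder machine-learning gating split them into Hoechst high-intensity objects or normal cells, normal cells into healthy, pyknosed or fragmented nuclei, and pyknosed cells into mitotic or apoptotic.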

[1] = 12 h, 1 µM, compound concentration 1 uM, replicate 1
[2] = 12 h, 1 µM, compound concentration 1 uM, replicate 2
[3] = 12 h, 10 µM, compound concentration 10 uM, replicate 1
[4] = 12 h, 10 µM, compound concentration 10 uM, replicate 2
[5] = 24 h, 1 µM, compound concentration 1 uM, replicate 1
[6] = 24 h, 1 µM, compound concentration 1 uM, replicate 2
[7] = 24 h, 10 µM, compound concentration 10 uM, replicate 1
[8] = 24 h, 10 µM, compound concentration 10 uM, replicate 2
[9] = 48 h, 1 µM, compound concentration 1 uM, replicate 1
[10] = 48 h, 1 µM, compound concentration 1 uM, replicate 2
[11] = 48 h, 10 µM, compound concentration 10 uM, replicate 1
[12] = 48 h, 10 µM, compound concentration 10 uM, replicate 2

## COC(=N)c1nc2ccc3ncnc(Nc4ccc(OC)cc4F)c3c2s1
[1]
  Population Apoptotic (%): 36%
  Population Fragmented Nuclei (%): 9%
  Population Healthy Nuclei (%): 78%
  Population Hoechst High Intensity Objects (%): 8%
  Population Membrane Permeable-Phenotype (%): 17%
  Population Mitochondria Different-Phenotype (%): 25%
  Population Mitotic Cells (%): 63%
  Population Normal (%): 91%
  Population Pyknosed Nuclei (%): 12%
  Population Tubulin-Different-Phenotype (%): 27%
  Total Cell Count: 162
[2]
  Population Apoptotic (%): 23%
  Population Fragmented Nuclei (%): 10%
  Population Healthy Nuclei (%): 75%
  Population Hoechst High Intensity Objects (%): 6%
  Population Membrane Permeable-Phenotype (%): 16%
  Population Mitochondria Different-Phenotype (%): 30%
  Population Mitotic Cells (%): 76%
  Population Normal (%): 93%
  Population Pyknosed Nuclei (%): 13%
  Population Tubulin-Different-Phenotype (%): 33%
  Total Cell Count: 110
[3]
  Population Apoptotic (%): 37%
  Population Fragmented Nuclei (%): 2%
  Population Healthy Nuclei (%): 92%
  Population Hoechst High Intensity Objects (%): 1%
  Population Membrane Permeable-Phenotype (%): 10%
  Population Mitochondria Different-Phenotype (%): 19%
  Population Mitotic Cells (%): 62%
  Population Normal (%): 98%
  Population Pyknosed Nuclei (%): 5%
  Population Tubulin-Different-Phenotype (%): 25%
  Total Cell Count: 190
[4]
  Population Fragmented Nuclei (%): 13%
  Population Healthy Nuclei (%): 77%
  Population Hoechst High Intensity Objects (%): 13%
  Population Membrane Permeable-Phenotype (%): 8%
  Population Mitochondria Different-Phenotype (%): 24%
  Population Normal (%): 86%
  Population Pyknosed Nuclei (%): 8%
  Population Tubulin-Different-Phenotype (%): 32%
  Total Cell Count: 179
[5]
  Population Apoptotic (%): 28%
  Population Fragmented Nuclei (%): 5%
  Population Healthy Nuclei (%): 82%
  Population Hoechst High Intensity Objects (%): 5%
  Population Membrane Permeable-Phenotype (%): 17%
  Population Mitochondria Different-Phenotype (%): 22%
  Population Mitotic Cells (%): 71%
  Population Normal (%): 94%
  Population Pyknosed Nuclei (%): 12%
  Population Tubulin-Different-Phenotype (%): 44%
  Total Cell Count: 219
[6]
  Population Apoptotic (%): 44%
  Population Fragmented Nuclei (%): 9%
  Population Hoechst High Intensity Objects (%): 8%
  Population Membrane Permeable-Phenotype (%): 12%
  Population Mitochondria Different-Phenotype (%): 27%
  Population Mitotic Cells (%): 55%
  Population Normal (%): 91%
  Population Pyknosed Nuclei (%): 7%
  Population Tubulin-Different-Phenotype (%): 39%
  Total Cell Count: 118
[7]
  Population Fragmented Nuclei (%): 1%
  Population Healthy Nuclei (%): 96%
  Population Hoechst High Intensity Objects (%): 1%
  Population Membrane Permeable-Phenotype (%): 7%
  Population Mitochondria Different-Phenotype (%): 16%
  Population Normal (%): 98%
  Population Pyknosed Nuclei (%): 1%
  Population Tubulin-Different-Phenotype (%): 28%
  Total Cell Count: 264
[8]
  Population Apoptotic (%): 75%
  Population Fragmented Nuclei (%): 11%
  Population Healthy Nuclei (%): 85%
  Population Hoechst High Intensity Objects (%): 7%
  Population Membrane Permeable-Phenotype (%): 10%
  Population Mitochondria Different-Phenotype (%): 34%
  Population Mitotic Cells (%): 25%
  Population Normal (%): 92%
  Population Pyknosed Nuclei (%): 3%
  Population Tubulin-Different-Phenotype (%): 32%
  Total Cell Count: 222

## C=C1/C(=C\C=C2/CCC[C@]3(C)[C@@H]([C@H](C)/C=C/[C@H](C)C(C)C)CC[C@@H]23)C[C@@H](O)C[C@@H]1O [DOXERCALCIFEROL]
[1]
  Population Apoptotic (%): 38%
  Population Fragmented Nuclei (%): 9%
  Population Healthy Nuclei (%): 82%
  Population Hoechst High Intensity Objects (%): 6%
  Population Membrane Permeable-Phenotype (%): 5%
  Population Mitochondria Different-Phenotype (%): 11%
  Population Mitotic Cells (%): 61%
  Population Normal (%): 93%
  Population Pyknosed Nuclei (%): 8%
  Population Tubulin-Different-Phenotype (%): 17%
  Total Cell Count: 2
[2]
  Population Apoptotic (%): 40%
  Population Fragmented Nuclei (%): 1%
  Population Healthy Nuclei (%): 90%
  Population Hoechst High Intensity Objects (%): 1%
  Population Mitochondria Different-Phenotype (%): 14%
  Population Mitotic Cells (%): 60%
  Population Normal (%): 98%
  Population Tubulin-Different-Phenotype (%): 9%
  Total Cell Count: 111
[3]
  Population Apoptotic (%): 36%
  Population Fragmented Nuclei (%): 20%
  Population Healthy Nuclei (%): 60%
  Population Hoechst High Intensity Objects (%): 9%
  Population Membrane Permeable-Phenotype (%): 8%
  Population Mitochondria Different-Phenotype (%): 17%
  Population Mitotic Cells (%): 63%
  Population Normal (%): 90%
  Population Pyknosed Nuclei (%): 19%
  Population Tubulin-Different-Phenotype (%): 8%
  Total Cell Count: 160
[4]
  Population Apoptotic (%): 0%
  Population Fragmented Nuclei (%): 27%
  Population Healthy Nuclei (%): 67%
  Population Hoechst High Intensity Objects (%): 6%
  Population Membrane Permeable-Phenotype (%): 2%
  Population Mitochondria Different-Phenotype (%): 21%
  Population Mitotic Cells (%): 100%
  Population Normal (%): 93%
  Population Pyknosed Nuclei (%): 5%
  Population Tubulin-Different-Phenotype (%): 13%
  Total Cell Count: 61
[5]
  Population Apoptotic (%): 7%
  Population Fragmented Nuclei (%): 8%
  Population Healthy Nuclei (%): 84%
  Population Hoechst High Intensity Objects (%): 2%
  Population Membrane Permeable-Phenotype (%): 3%
  Population Mitochondria Different-Phenotype (%): 8%
  Population Mitotic Cells (%): 92%
  Population Normal (%): 97%
  Population Pyknosed Nuclei (%): 6%
  Population Tubulin-Different-Phenotype (%): 9%
  Total Cell Count: 1
[6]
  Population Apoptotic (%): 42%
  Population Fragmented Nuclei (%): 5%
  Population Healthy Nuclei (%): 86%
  Population Hoechst High Intensity Objects (%): 4%
  Population Membrane Permeable-Phenotype (%): 4%
  Population Mitochondria Different-Phenotype (%): 7%
  Population Mitotic Cells (%): 57%
  Population Normal (%): 95%
  Population Pyknosed Nuclei (%): 8%
  Population Tubulin-Different-Phenotype (%): 14%
  Total Cell Count: 157
[7]
  Population Apoptotic (%): 56%
  Population Fragmented Nuclei (%): 43%
  Population Healthy Nuclei (%): 18%
  Population Hoechst High Intensity Objects (%): 23%
  Population Membrane Permeable-Phenotype (%): 11%
  Population Mitochondria Different-Phenotype (%): 26%
  Population Mitotic Cells (%): 43%
  Population Normal (%): 76%
  Population Pyknosed Nuclei (%): 37%
  Population Tubulin-Different-Phenotype (%): 7%
  Total Cell Count: 197
[8]
  Population Apoptotic (%): 33%
  Population Fragmented Nuclei (%): 25%
  Population Healthy Nuclei (%): 70%
  Population Hoechst High Intensity Objects (%): 3%
  Population Membrane Permeable-Phenotype (%): 1%
  Population Mitochondria Different-Phenotype (%): 16%
  Population Mitotic Cells (%): 66%
  Population Normal (%): 96%
  Population Pyknosed Nuclei (%): 4%
  Population Tubulin-Different-Phenotype (%): 13%
  Total Cell Count: 83
[9]
  Population Apoptotic (%): 21%
  Population Fragmented Nuclei (%): 4%
  Population Healthy Nuclei (%): 89%
  Population Hoechst High Intensity Objects (%): 2%
  Population Membrane Permeable-Phenotype (%): 2%
  Population Mitochondria Different-Phenotype (%): 13%
  Population Mitotic Cells (%): 78%
  Population Normal (%): 97%
  Population Pyknosed Nuclei (%): 6%
  Population Tubulin-Different-Phenotype (%): 10%
  Total Cell Count: 5
[10]
  Population Apoptotic (%): 42%
  Population Healthy Nuclei (%): 90%
  Population Hoechst High Intensity Objects (%): 1%
  Population Membrane Permeable-Phenotype (%): 0%
  Population Mitotic Cells (%): 57%
  Population Normal (%): 98%
  Population Pyknosed Nuclei (%): 5%
  Population Tubulin-Different-Phenotype (%): 11%
  Total Cell Count: 235
[11]
  Population Apoptotic (%): 47%
  Population Fragmented Nuclei (%): 53%
  Population Healthy Nuclei (%): 16%
  Population Hoechst High Intensity Objects (%): 18%
  Population Membrane Permeable-Phenotype (%): 25%
  Population Mitochondria Different-Phenotype (%): 29%
  Population Mitotic Cells (%): 52%
  Population Normal (%): 81%
  Population Pyknosed Nuclei (%): 30%
  Population Tubulin-Different-Phenotype (%): 25%
  Total Cell Count: 316
[12]
  Population Apoptotic (%): 22%
  Population Fragmented Nuclei (%): 12%
  Population Healthy Nuclei (%): 79%
  Population Hoechst High Intensity Objects (%): 3%
  Population Membrane Permeable-Phenotype (%): 2%
  Population Mitochondria Different-Phenotype (%): 22%
  Population Mitotic Cells (%): 77%
  Population Normal (%): 96%
  Population Pyknosed Nuclei (%): 8%
  Population Tubulin-Different-Phenotype (%): 28%
  Total Cell Count: 127
